Test results from ChEMBL document CHEMBL1138265, “In vivo anti-Chagas vinylthio-, vinylsulfinyl-, and vinylsulfonylbenzofuroxan derivatives” (J Med Chem, 2007).
Activity calls are given as the source filed them. No cut-off for these calls is given here.

Key:
[1] = target: Cruzipain (Trypanosoma cruzi) (UniProt P25779); assay: Inhibition of Trypanosoma cruzi Tulahuen 2 cruzipain at 10 uM
Procedure, shortened: (§1)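 Cruzipain purified from Tulahuen 2 epimastigotes by ConA-Sepharose affinity chromatography. Assayed in 50 mM Tris-acetate pH 8.0 with 0.3 mM Bz-Pro-Phe-Arg-pNA and 10 mM β-mercaptoethanol, A410 followed at 30 °C. Inhibitors added in DMSO, controls with matching DMSO, E-64 as reference. Tested at 10-100 µM; means of at least two measurements.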

[2] = target: Cruzipain (Trypanosoma cruzi) (UniProt P25779); assay: Inhibition of Trypanosoma cruzi Tulahuen 2 cruzipain at 25 uM; procedure, shortened: as §1
Trypanosoma cruzi [3] = assay: Antitrypanosomal activity against Trypanosoma cruzi Tulahuen 2; format: functional, organism-based
Procedure, shortened: (§2)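 Epimastigotes from 5-day stationary culture inoculated at 1 × 10^6 cells/mL into medium with compound added from DMSO stock (final DMSO ≤0.4%; control 0.4% DMSO, no compound). Growth followed by A600; % inhibition from day 0 and day 5 absorbance versus control. IC50 = concentration reducing the day-5 absorbance ratio to 50%. Single-dose screen at 25 µM. Means of three experiments.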

Trypanosoma cruzi [4] = assay: Antitrypanosomal activity against Trypanosoma cruzi CL Brener; format: functional, organism-based; procedure, shortened: as §2
Trypanosoma cruzi [5] = assay: Antitrypanosomal activity against Trypanosoma cruzi Y; format: functional, organism-based; procedure, shortened: as §2
[6] = target: Cruzipain (Trypanosoma cruzi) (UniProt P25779); assay: Inhibition of Trypanosoma cruzi Tulahuen 2 cruzipain at 50 uM; procedure, shortened: as §1
Mus musculus = assay: Toxicity in Trypanosoma cruzi Tulahuen 2 infected Swiss mouse model of Chagas disease at 60 mg/kg, po; conditions: in vivo
Trypanosoma cruzi [7] = assay: Antitrypanosomal activity against Trypanosoma cruzi Tulahuen 2 infected Swiss mouse model of Chagas disease at 60 mg/kg, po after 41 days post infection
Trypanosoma cruzi [8] = assay: Antitrypanosomal activity against Trypanosoma cruzi Tulahuen 2 infected Swiss mouse model of Chagas disease at 60 mg/kg, po after 35 days post infection
[9] = target: Cruzipain (Trypanosoma cruzi) (UniProt P25779); assay: Inhibition of Trypanosoma cruzi Tulahuen 2 cruzipain at 100 uM; procedure, shortened: as §1
THP-1 = assay: Cytotoxicity against human THP1 cells after 48 hrs; format: cell-based; conditions: THP-1, 48 h
Procedure, shortened: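 THP-1 human macrophages in RPMI 1640 with 20% heat-inactivated FCS, left to attach 48 h at 37 °C, 5% CO2. Exposed to compounds at 25-1000 µM for 48 h, washed, then MTT 0.4 mg/mL for 3 h. Formazan dissolved in DMSO and read at OD595; % cytotoxicity corrected for compound-in-medium blanks. Triplicates per concentration, six growth controls; mean of two experiments.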

[10] = Selectivity index, ratio of IC50 for human THP1 cells to IC50 for Trypanosoma cruzi Tulahuen 2; format: functional, THP-1
[11] = Selectivity index, ratio of IC50 for human THP1 cells to IC50 for Trypanosoma cruzi CL Brener; format: functional, THP-1
[12] = Selectivity index, ratio of IC50 for human THP1 cells to IC50 for Trypanosoma cruzi Y; format: functional, THP-1
[13] = target: Cruzipain (Trypanosoma cruzi) (UniProt P25779); assay: Inhibition of Trypanosoma cruzi Tulahuen 2 cruzipain at 20 uM; procedure, shortened: as §1
[14] = target: Trypanothione reductase (Trypanosoma cruzi) (UniProt P28593); assay: Inhibition of Trypanosoma cruzi trypanothione reductase at 100 uM
Sequence of Trypanothione reductase (Trypanosoma cruzi) (P28593 whole entry, looked up): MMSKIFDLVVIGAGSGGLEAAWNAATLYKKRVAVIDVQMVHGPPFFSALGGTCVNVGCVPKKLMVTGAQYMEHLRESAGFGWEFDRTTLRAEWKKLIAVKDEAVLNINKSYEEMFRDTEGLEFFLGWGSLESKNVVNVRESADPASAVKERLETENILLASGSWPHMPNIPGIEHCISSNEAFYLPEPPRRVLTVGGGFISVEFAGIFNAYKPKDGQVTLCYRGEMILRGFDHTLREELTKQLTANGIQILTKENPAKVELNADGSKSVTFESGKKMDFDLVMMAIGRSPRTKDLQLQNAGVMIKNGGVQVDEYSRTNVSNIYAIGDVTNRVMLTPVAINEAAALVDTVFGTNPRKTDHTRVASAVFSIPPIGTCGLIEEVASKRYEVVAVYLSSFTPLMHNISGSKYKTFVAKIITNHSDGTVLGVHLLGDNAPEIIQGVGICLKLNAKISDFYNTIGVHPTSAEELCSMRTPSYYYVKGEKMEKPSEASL

[15] = target: Trypanothione reductase (Trypanosoma cruzi) (UniProt P28593); assay: Inhibition of Trypanosoma cruzi trypanothione reductase assessed as volume activity per minute at 100 uM
[16] = target: Trypanothione reductase (Trypanosoma cruzi) (UniProt P28593); assay: Inhibition of Trypanosoma cruzi trypanothione reductase assessed as volume activity per min at 100 uM in presence of NADPH
Procedure, shortened: (§3)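 Time-dependent inactivation: 170 mU recombinant TR incubated at 25 °C in 40 mM HEPES, 1 mM EDTA, pH 7.5 with 100 µM inhibitor, with or without 160 µM NADPH, for 0-24 h. Aliquots diluted 200-fold and residual activity measured in the standard NADPH/TS2 assay at 340 nm. Controls: TR plus NADPH with DMSO, and TR plus inhibitor.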

[17] = target: Trypanothione reductase (Trypanosoma cruzi) (UniProt P28593); assay: Inhibition of Trypanosoma cruzi trypanothione reductase assessed as volume activity per min at 100 uM after 1 hr; procedure, shortened: as §3
[18] = target: Trypanothione reductase (Trypanosoma cruzi) (UniProt P28593); assay: Inhibition of Trypanosoma cruzi trypanothione reductase assessed as volume activity per min at 100 uM in presence of NADPH after 1 hr; procedure, shortened: as §3
[19] = target: Trypanothione reductase (Trypanosoma cruzi) (UniProt P28593); assay: Inhibition of Trypanosoma cruzi trypanothione reductase assessed as volume activity per min at 100 uM after 4 hrs; procedure, shortened: as §3
[20] = target: Trypanothione reductase (Trypanosoma cruzi) (UniProt P28593); assay: Inhibition of Trypanosoma cruzi trypanothione reductase assessed as volume activity per min at 100 uM in presence of NADPH after 4 hrs; procedure, shortened: as §3
Cruzipain [21] = target: T1, Cruzipain (Trypanosoma cruzi, UniProt P25779); assay: Inhibition of Trypanosoma cruzi Tulahuen 2 cruzipain; procedure, shortened: as §1
T1 sequence (P25779 whole entry): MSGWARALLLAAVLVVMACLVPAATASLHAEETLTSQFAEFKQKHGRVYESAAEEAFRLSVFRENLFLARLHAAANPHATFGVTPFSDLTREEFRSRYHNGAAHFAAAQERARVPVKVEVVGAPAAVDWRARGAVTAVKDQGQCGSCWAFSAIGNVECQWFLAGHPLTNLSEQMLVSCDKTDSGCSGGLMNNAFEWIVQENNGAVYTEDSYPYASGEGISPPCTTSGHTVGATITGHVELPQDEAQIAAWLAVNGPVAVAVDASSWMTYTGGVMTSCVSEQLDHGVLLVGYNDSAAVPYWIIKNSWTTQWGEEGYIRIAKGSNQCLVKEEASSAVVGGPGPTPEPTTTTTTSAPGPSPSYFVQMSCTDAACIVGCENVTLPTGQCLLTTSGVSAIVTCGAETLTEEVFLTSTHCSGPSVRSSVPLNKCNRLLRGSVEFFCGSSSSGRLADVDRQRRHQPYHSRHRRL

Cruzipain [22] = target: T1, Cruzipain; assay: Binding affinity to Trypanosoma cruzi Tulahuen 2 cruzipain
Trypanosoma cruzi [23] = assay: Effect on oxygen uptake in Trypanosoma cruzi Tulahuen 2 at 200 uM; format: functional, organism-based
Procedure, shortened: (§4)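 Tulahuen 2 epimastigotes grown 5 days, washed, resuspended in phosphate-saline buffer pH 7.4 with 5.5 mM glucose at 0.2 mg protein/mL (40 × 10^6 parasites/mL). O2 consumption measured by Clark electrode at 28 °C, compound 200 µM final in DMSO; control with 0.1% DMSO. Cyanide-insensitive respiration measured after 20 mM KCN.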

Trypanosoma cruzi [24] = assay: Effect on oxygen uptake in Trypanosoma cruzi Tulahuen 2 assessed as increase in oxygen consumption at 200 uM; format: functional, organism-based; procedure, shortened: as §4

Sequence of Cruzipain (Trypanosoma cruzi) (P25779 123-467 limits assumed): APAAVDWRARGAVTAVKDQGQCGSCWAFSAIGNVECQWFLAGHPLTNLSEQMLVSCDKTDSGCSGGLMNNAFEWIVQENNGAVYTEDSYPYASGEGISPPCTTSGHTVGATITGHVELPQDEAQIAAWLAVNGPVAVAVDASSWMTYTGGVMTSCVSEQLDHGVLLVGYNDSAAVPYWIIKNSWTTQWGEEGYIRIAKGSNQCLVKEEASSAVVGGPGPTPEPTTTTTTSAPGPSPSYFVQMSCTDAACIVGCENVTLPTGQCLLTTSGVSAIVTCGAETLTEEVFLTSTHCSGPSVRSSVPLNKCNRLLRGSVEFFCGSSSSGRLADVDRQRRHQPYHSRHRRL

SMILES | inhibition [1] | IC50 (Trypanosoma cruzi [3]) | IC50 (Trypanosoma cruzi [4]) | IC50 (Trypanosoma cruzi [5]) | inhibition [6] | Activity (Mus musculus) | Activity (Trypanosoma cruzi [7]) | Activity (Trypanosoma cruzi [8]) | inhibition [9] | IC50 (THP-1) | Ratio IC50 [10] | Ratio IC50 [11] | Ratio IC50 [12] | inhibition [13] | also measured
CC(C)C[C@H](NC(=O)[C@H]1O[C@@H]1C(=O)O)C(=O)NCCCCN=C(N)N | 100% |  |  |  |  |  |  |  |  |  |  |  |  |  | 
[O-][n+]1onc2cc(/C=C/Sc3ccccc3)ccc21 | 0% | 2.6 µM | 4.7 µM | 7.6 µM | 25% | Non-toxic | Active | Active |  |  |  |  |  |  | inhibition [2]: 15%
[O-][n+]1onc2cc(/C=C/c3ccccc3)ccc21 | 12% | 10.8 µM | 7.5 µM | 6.2 µM | 43% |  |  |  | 22% | 110 µM | 10.2 | 14.7 | 17.7 | 0% | 
O=S(=O)(CCO)Cc1ccc2c(c1)no[n+]2[O-] |  | > 25 µM |  |  |  |  |  |  |  | 300 µM | <12 |  |  |  | 
[O-][n+]1onc2cc(/C=C/[S+]([O-])c3ccccc3)ccc21 (configuration not stated) | 2% | 2.6 µM | 15.1 µM | 8.8 µM | 24% | Non-toxic | Active | Active | 12% | 124 µM | 47.7 | 8.2 | 14.1 | 0% | inhibition [14]: 13%; deltaA [15]: 0.104; deltaA [16]: 0.103; deltaA [17]: 0.086; deltaA [18]: 0.105; deltaA [19]: 0.091; deltaA [20]: 0.105
O=S(=O)(/C=C/c1ccc2c(c1)no[n+]2[O-])c1ccccc1 | 0% | 1.6 µM | 7.6 µM | 5 µM | 35% | Non-toxic | Active | Active | 0% | 409 µM | 255.6 | 53.8 | 81.8 | 0% | IC50 (Cruzipain [21]): > 50 µM; Kd (Cruzipain [22]): 500 µM; deltaA [15]: 0.102; deltaA [16]: 0.101; deltaA [17]: 0.11; deltaA [18]: 0.099; Activity (Trypanosoma cruzi [23]): inactive; Activity (Trypanosoma cruzi [24]): inactive; deltaA [19]: 0.106; deltaA [20]: 0.098
CC(=O)N1CCN(c2ccc(OCC3COC(Cn4ccnc4)(c4ccc(Cl)cc4Cl)O3)cc2)CC1 (configuration not stated) [KETOCONAZOLE] |  | 10 µM | 5 µM | 9.8 µM |  |  |  |  |  | 44 µM | 4.4 | 8.8 | 4.5 |  | 
CN(C/C=C/C#CC(C)(C)C)Cc1cccc2ccccc12 [TERBINAFINE] |  | 17.1 µM | 42 µM | 44.7 µM |  |  |  |  |  | 329 µM | 19.3 | 7.8 | 7.4 |  | 
O=S(=O)(/C=C\c1ccc2c(c1)no[n+]2[O-])c1ccccc1 | 2% | 1.1 µM | 6.1 µM | 2.1 µM | 24% | Non-toxic | Active | Active | 19% | 109 µM | 99.1 | 17.9 | 51.9 | 3% | IC50 (Cruzipain [21]): > 50 µM; Kd (Cruzipain [22]): 1100 µM; deltaA [15]: 0.104; deltaA [16]: 0.097; deltaA [17]: 0.102; deltaA [18]: 0.084; Activity (Trypanosoma cruzi [23]): inactive; Activity (Trypanosoma cruzi [24]): inactive; deltaA [20]: 0.088
[O-][n+]1onc2cc(/C=C\c3ccccc3)ccc21 | 19% | 7 µM | 15.7 µM | 9 µM | 20% |  |  |  | 44% | 62.6 µM | 8.9 | 4 | 7 | 11% | 
[O-][n+]1onc2cc(/C=C\Sc3ccccc3)ccc21 |  | 3.8 µM | 3.5 µM | 10 µM |  | Non-toxic | Active | Active |  |  |  |  |  |  | 
CC1CS(=O)(=O)CCN1/N=C/c1ccc([N+](=O)[O-])o1 (configuration not stated) [NIFURTIMOX] |  | 7.7 µM | 8.5 µM | 6.5 µM |  |  |  |  |  |  |  |  |  |  | 
C=CS(=O)(=O)Cc1ccc2c(c1)no[n+]2[O-] |  | 14.6 µM | 9.1 µM | 12.3 µM |  |  |  |  |  | 274 µM | 18.8 | 30.1 | 22.3 |  | 
O=C(Cn1ccnc1[N+](=O)[O-])NCc1ccccc1 [BENZNIDAZOLE] |  | 7.4 µM | 4.5 µM | 3.8 µM |  | Non-toxic |  |  |  |  |  |  |  |  | 
